Test results taken from ChEMBL document CHEMBL1125102, “Synthesis and biological evaluation of 2-styrylquinazolin-4(3H)-ones, a new class of antimitotic anticancer agents which inhibit tubulin polymerization” (J Med Chem, 1990).
Values after ≈ are worked out from the molar mass of the structure shown. Values joined by “and” are separate entries in the source; they are usually repeats but may differ in a detail not shown here. Equal values may be shown once.

How the values were obtained:
Tubulin = experiment: Inhibition of tubulin polymerization; format: functional
Procedure, shortened: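 Glutamate-driven assembly: purified tubulin 1.0 mg/mL (10 μM) in 1.0 M monosodium glutamate pH 6.6, 1.0 mM MgCl2, 4% (v/v) DMSO, preincubated with drug 15 min at 37 °C, chilled, GTP added, then warmed 0→37 °C in cuvettes with turbidity read-out. IC50 = drug level halving extent of polymerization, obtained graphically in triplicate experiments.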

L1210 [1] = experiment: In vitro inhibition of L1210 murine leukemia cells by using MTT assay in cell culture; format: functional, cell-based; settings: Mus musculus
Procedure, shortened: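 L1210 murine leukemia cells in culture; cytotoxicity measured by MTT assay, reported as IC50 in μg/mL.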

L1210 [2] = experiment: In vivo inhibition of L1210 murine leukemia cells in mice (ip) at a dose of 50 mg/kg; format: functional, Mus musculus
Procedure, shortened: (§1)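 L1210 murine leukemia in mice: tumor cells inoculated ip, drug injected ip one day later; efficacy expressed as % T/C at the stated dose.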

L1210 [3] = experiment: In vivo inhibition of L1210 murine leukemia cells in mice (ip) at a dose of 240 mg/kg; format: functional, Mus musculus; procedure, shortened: as §1
L1210 [4] = experiment: In vivo inhibition of L1210 murine leukemia cells in mice (ip) at a dose of 200 mg/kg; format: functional, Mus musculus; procedure, shortened: as §1
L1210 [5] = experiment: In vivo inhibition of L1210 murine leukemia cells in mice (ip) at a dose of 25 mg/kg; format: functional, Mus musculus; procedure, shortened: as §1
L1210 [6] = experiment: In vivo inhibition of L1210 murine leukemia cells in mice (ip) at a dose of 100 mg/kg; format: functional, Mus musculus; procedure, shortened: as §1
[7] = Antitumor activity against murine sarcoma M531 cells was determined after (ip) administration of a dose of 240 mg/kg, ip; format: functional, Mus musculus; settings: route intraperitoneal
[8] = Antitumor activity against murine melanoma B16 cells was determined after (ip) administration of a dose of 200 mg/kg, ip; format: functional, Mus musculus; settings: route intraperitoneal
[9] = Antitumor activity against murine melanoma B16 cells was determined after (ip) administration of a dose of 100 mg/kg, ip; format: functional, Mus musculus; settings: route intraperitoneal
[10] = Antitumor activity against murine melanoma B16 cells was determined after (ip) administration of a dose of 400 mg/kg, ip; format: functional, Mus musculus; settings: route intraperitoneal
MX1 [11] = experiment: Antitumor activity against human mammary tumor xenograft MX-1(SRC) cells was determined after (ip) administration of a dose of 240 mg/kg; format: functional
L1210 [12] = experiment: (§2) Antitumor activity against murine leukemia P388 cells was determined after (ip) administration of a dose of 120 mg/kg; format: functional, Mus musculus
P388 [13] = experiment: as §2; format: functional, Mus musculus
[14] = Antitumor activity against human melanoma xenograft LOX (SC) cells was determined after (ip) administration of a dose of 60 mg/kg; format: functional
[15] = Antitumor activity against murine sarcoma M531 cells was determined after (ip) administration of a dose of 120 mg/kg, ip; format: functional, Mus musculus; settings: route intraperitoneal
[16] = Antitumor activity against human melanoma xenograft LOX (SC) cells was determined after (ip) administration of a dose of 240 mg/kg; format: functional
[17] = Antitumor activity against murine melanoma B16 cells was determined after (ip) administration of a dose of 300 mg/kg, ip; format: functional, Mus musculus; settings: route intraperitoneal
MX1 [18] = experiment: Antitumor activity against human mammary tumor xenograft MX-1(SRC) cells was determined after (ip) administration of a dose of 120 mg/kg; format: functional
MX1 [19] = experiment: Antitumor activity against human mammary tumor xenograft MX-1(SRC) cells was determined after (ip) administration of a dose of 60 mg/kg; format: functional
[20] = Antitumor activity against murine melanoma B16 cells was determined after (ip) administration of a dose of 50 mg/kg, ip; format: functional, Mus musculus; settings: route intraperitoneal
L1210 [21] = experiment: (§3) Antitumor activity against […] was determined after (ip) administration of a dose of 60 mg/kg; format: functional, Mus musculus
P388 [22] = experiment: as §3; format: functional, Mus musculus
[23] = Antitumor activity against human melanoma xenograft LOX (SC) cells was determined after (ip) administration of a dose of 120 mg/kg; format: functional
L1210 [24] = experiment: […]; format: functional, Mus musculus; settings: dose 150 mg/kg
Procedure, shortened: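 Murine L1210 leukemia cells were inoculated intraperitoneally into mice. Drug was injected intraperitoneally one day after tumor inoculation. Therapeutic efficacy was read out as % T/C at the stated dose in mg/kg.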

L1210 [25] = experiment: In vivo inhibition of L1210 murine leukemia cells in mice (ip) at a dose of 12 mg/kg; format: functional, Mus musculus; procedure, shortened: as §1

| SMILES | IC50 (Tubulin) | IC50 (L1210 [1]) | T/C (L1210 [4]) | other results |
| --- | --- | --- | --- | --- |
| CCOc1ccc2nc(/C=C/c3ccccc3)nc(O)c2c1 | > 40 µM | 0.4 µg/mL (≈ 1.37 µM) | – | – |
| Oc1nc(Cc2ccccc2)nc2ccc(Cl)cc12 | > 40 µM | > 1 µg/mL | – | – |
| CN1CCN(c2cc3nc(/C=C/c4ccccc4)nc(O)c3cc2F)CC1 | > 40 µM | 0.2 µg/mL (≈ 0.549 µM) | – | T/C (L1210 [2]): 100% |
| O=c1[nH]c(/C=C/c2ccccc2)nc2ccccc12 | 11 µM | 0.02 µg/mL (≈ 0.0806 µM) | – | T/C (L1210 [3]): 133% |
| Oc1nc(/C=C/c2ccccc2)nc2ccc3ncccc3c12 | > 40 µM | 0.4 µg/mL (≈ 1.34 µM) | – | T/C (L1210 [2]): 95% |
| Oc1nc(/C=C/c2ccccc2)nc2c(Cl)cccc12 | > 40 µM | > 1 µg/mL | – | – |
| O=c1[nH]c(=O)c2nc(/C=C/c3ccccc3)nc(O)c2[nH]1 | > 40 µM | > 1 µg/mL | – | T/C (L1210 [2]): 93% |
| Oc1nc(CC(c2ccccc2)N2CCOCC2)nc2ccc(Cl)cc12 (configuration not stated) | > 40 µM | – | 125% | – |
| Oc1nc(/C=C/c2ccccc2)nc2cc(N3CCCCC3)c(F)cc12 | > 40 µM | 0.2 µg/mL (≈ 0.572 µM) | 85% | – |
| Cc1ccc2nc(/C=C/c3ccccc3)nc(O)c2c1 | 2 µM | 0.02 µg/mL (≈ 0.0762 µM) | – | T/C (L1210 [5]): 107% |
| Oc1nc(/C=C/c2ccccn2)nc2ccc(Cl)cc12 | > 40 µM | 0.61 µg/mL (≈ 2.15 µM) | 91% | – |
| COc1ccc2nc(CC(c3ccccc3)N3CCCCC3)nc(O)c2c1 (configuration not stated) | 14 µM | 0.001 µg/mL (≈ 0.00275 µM) | – | T/C (L1210 [6]): 107% |
| Oc1nc(/C=C/c2ccccc2)nc2ccc(I)cc12 | 1.4 µM | 0.3 µg/mL (≈ 0.802 µM) | 117% | – |
| Oc1nc(/C=C/c2ccccc2)nc2sccc12 | > 40 µM | > 1 µg/mL | 92% | – |
| COc1ccc2nc(/C=C/c3ccccc3)[nH]c(=O)c2c1 | 2 µM | 0.001 µg/mL (≈ 0.00359 µM) | – | T/C [7]: 154%; T/C [8]: 197% and 141%; T/C (L1210 [2]): 173%; T/C [9]: 145%; T/C [10]: 190%; T/C (MX1 [11]): -81%; T/C (L1210 [12]): 225%; T/C (P388 [13]): 174%; T/C [14]: 142%; T/C [15]: 136%; T/C [16]: 153%; T/C [17]: 158%; T/C (MX1 [18]): 16%; T/C (MX1 [19]): 21%; T/C [20]: 129%; T/C (L1210 [21]): 158%; T/C (P388 [22]): 135%; T/C [23]: 142% |
| O=c1oc(/C=C/c2ccccc2)nc2c(O)nc(O)nc12 | > 40 µM | > 1 µg/mL | – | T/C (L1210 [2]): 94% |
| Cc1nc(/C=C/c2ccccc2)nc(O)c1C | > 40 µM | > 1 µg/mL | – | T/C (L1210 [2]): 89% |
| Cn1c(/C=C/c2ccccc2)nc(=O)c2cc(Cl)ccc21 | > 40 µM | 0.04 µg/mL (≈ 0.135 µM) | – | T/C (L1210 [2]): 96% |
| C/C=C/c1nc(O)c2ccccc2n1 | > 40 µM | > 1 µg/mL | – | – |
| Oc1nc(CCc2ccccc2)nc2ccc(Cl)cc12 | 7.3 µM | 0.01 µg/mL (≈ 0.0351 µM) | 113% | – |
| Nn1c(/C=C/c2ccccc2)nc2ccc(Cl)cc2c1=O | > 40 µM | > 1 µg/mL | – | T/C (L1210 [2]): 90% |

| SMILES | IC50 (Tubulin) | IC50 (L1210 [1]) | T/C (L1210 [4]) | other results |
| --- | --- | --- | --- | --- |
| Cc1nc(O)c2cc(Cl)ccc2n1 | > 40 µM | > 1 µg/mL | – | – |
| Nc1ccccc1C(=O)Oc1ccc2nc(/C=C/c3ccccc3)nc(O)c2c1 | > 40 µM | > 1 µg/mL | – | T/C (L1210 [24]): 99% |
| Oc1nc(C#Cc2ccccc2)nc2ccc(Cl)cc12 | > 40 µM | 0.002 µg/mL (≈ 0.00712 µM) | 125% | – |
| Oc1nc(/C=C/c2ccccc2)nc2ccc(F)cc12 | 5.4 µM | 0.05 µg/mL (≈ 0.188 µM) | – | T/C (L1210 [6]): 129% |
| CCN(CC)CCCC(C)Nc1nc(/C=C/c2ccccc2)nc2ccc(Cl)cc12 (configuration not stated) | > 40 µM | – | – | T/C (L1210 [25]): 105% |
| Oc1ccc2nc(/C=C/c3ccccc3)nc(O)c2c1 | > 40 µM | 0.006 µg/mL (≈ 0.0227 µM) | – | T/C (L1210 [6]): 99% |
| Oc1nc(/C=C/c2ccccc2)nc2ccc(Br)cc12 | 2 µM | 0.01 µg/mL (≈ 0.0306 µM) | – | T/C (L1210 [5]): 133% |
| CN1CCN(C(Cc2nc(O)c3cc(Cl)ccc3n2)c2ccccc2)CC1 (configuration not stated) | 5.3 µM | – | – | T/C (L1210 [6]): 100% |
| Oc1nc(/C=C/c2ccccc2)nc2ccc(Cl)cc12 | 2.5 µM | 0.001 µg/mL (≈ 0.00354 µM) | – | T/C (L1210 [2]): 146% |
| Cc1cccc2nc(/C=C/c3ccccc3)nc(O)c12 | > 40 µM | 0.03 µg/mL (≈ 0.114 µM) | 100% | – |
| CC(=O)Oc1ccc2nc(/C=C/c3ccccc3)nc(O)c2c1 | 4 µM | 0.3 µg/mL (≈ 0.979 µM) | 78% | – |
| COc1ccc2c(O)nc(/C=C/c3ccccc3)nc2c1 | 5.7 µM | 0.001 µg/mL (≈ 0.00359 µM) | 100% | – |
| Sc1nc(/C=C/c2ccccc2)nc2ccc(Cl)cc12 | > 40 µM | > 1 µg/mL | – | T/C (L1210 [2]): 94% |
| O=c1c2cc(Cl)ccc2nc2n1NC(c1ccccc1)C2 (configuration not stated) | > 40 µM | > 1 µg/mL | – | – |
| Oc1nc(/C=C/c2ccccc2)nc2cc(Cl)ccc12 | 17 µM | > 1 µg/mL | – | – |
| COc1cc2nc(/C=C/c3ccccc3)nc(O)c2cc1OC | 3.3 µM | 0.03 µg/mL (≈ 0.0973 µM) | 96% | – |
| C/C=C/c1nc(O)c2cc(Cl)ccc2n1 | > 40 µM | > 1 µg/mL | 95% | – |
| Nc1ccc2nc(/C=C/c3ccccc3)nc(O)c2c1 | > 40 µM | 0.6 µg/mL (≈ 2.28 µM) | – | – |
| O=S1(=O)N=C(/C=C/c2ccccc2)Nc2ccccc21 | > 40 µM | > 1 µg/mL | 91% | – |
| Oc1nc(/C=C/c2ccccc2)nc2cccc(Cl)c12 | > 40 µM | > 1 µg/mL | – | T/C (L1210 [6]): 100% |
| Oc1nc(/C=C/c2ccccc2)nc2cc(Cl)c(F)cc12 | > 40 µM | 0.007 µg/mL (≈ 0.0233 µM) | – | T/C (L1210 [6]): 111% |
